How the values were obtained:
PC-3 [1] = experiment: Antiproliferative activity against human PC3 cells assessed as decrease in cell viability after 3 days by WST assay; type: functional, cell-based; settings: PC-3, 72 h
Summary of the method: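 Cells were seeded at 3,200 per well. PC-3 and LNCaP were grown in RPMI-1640 and DU-145 in EMEM, each with 10% FBS and 1% penicillin/streptomycin, at 37 °C and 5% CO2. Cells were exposed for 3 days to at least five concentrations, with DMSO as vehicle control. WST-1 reagent was then added for 3 h at 37 °C and absorbance read at 430 nm. IC50 came from linear inhibition, averaged over triplicates.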

PC-3 [2] = experiment: Potency index, ratio of curcumin IC50 to test compound IC50 for human PC3 cells; type: functional
PWR-1E [3] = experiment: Antiproliferative activity against human PWR-1E cells expressing androgen receptor and PSA assessed as decrease in cell viability after 3 days by WST assay; type: functional, cell-based; settings: 72 h
Summary of the method: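 Non-malignant prostate epithelial PWR-1E (adenovirus 12/SV40-immortalized) was seeded at 5,000 per well. Cells were exposed for 3 days at 37 °C in a CO2 incubator to at least five concentrations, with DMSO as vehicle control. WST-1 reagent was then added for 3 h at 37 °C and absorbance read at 430 nm. IC50 came from linear inhibition, as the mean of triplicate determinations.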

PWR-1E [4] = experiment: Potency index, ratio of curcumin IC50 to test compound IC50 for human PWR-1E cells expressing androgen receptor and PSA; type: functional
[5] = Drug metabolism in human liver microsomes assessed as (1Z,4E)-5-(1-sec-butyl-1H-imidazol-2-yl)-1-hydroxy-1-(2-methyl-4-(trifluoromethyl)thiazol-5-yl)penta-1,4-dien-3-one formation at 10 mM after 60 mins by UHPLC analysis; type: ADME, microsome
Summary of the method: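 Pooled human liver microsomes in potassium phosphate buffer (pH 7.4) with NADPH solutions A and B were preincubated for 5 min at 37 °C. Compound was then added from a 10 mM stock (3 μL into 300 μL total) and incubated 60 min at 37 °C. Reactions were quenched with an equal volume of methanol and centrifuged (10,000 × g, 4 min, 4 °C). Supernatant went to UHPLC–high-resolution MS for metabolite identification.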

PC-3 [6] = experiment: Cell cycle arrest in human PC3 cells assessed as accumulation at G2 phase at 5 uM after 16 hrs by propidium iodide staining-based flow cytometric method (reference value: 25 to 28%); type: functional
PC-3 [7] = experiment: Induction of apoptosis in human PC3 cells assessed as viable cells at 10 uM after 16 hrs by F2N12S/CYTOX AADvanced double staining-based flow cytometric method (reference value: 95%); type: functional; settings: PC-3, 16 h, read-out: Activity
PC-3 [8] = experiment: Induction of apoptosis in human PC3 cells assessed as early apoptotic cells at 10 uM after 16 hrs by F2N12S/CYTOX AADvanced double staining-based flow cytometric method (reference value: 2%); type: functional
PC-3 [9] = experiment: Induction of apoptosis in human PC3 cells assessed as early apoptotic cells at 20 uM after 16 hrs by F2N12S/CYTOX AADvanced double staining-based flow cytometric method (reference value: 2%); type: functional
PC-3 [10] = experiment: Induction of apoptosis in human PC3 cells assessed as late apoptotic/necrotic cells at 20 uM after 16 hrs by F2N12S/CYTOX AADvanced double staining-based flow cytometric method (reference value: 3%); type: functional
PC-3 [11] = experiment: Induction of apoptosis in human PC3 cells assessed as viable cells at 30 uM after 16 hrs by F2N12S/CYTOX AADvanced double staining-based flow cytometric method (reference value: 95%); type: functional; settings: PC-3, 16 h, read-out: Activity
PC-3 [12] = experiment: Induction of apoptosis in human PC3 cells assessed as viable cells at 40 uM after 16 hrs by F2N12S/CYTOX AADvanced double staining-based flow cytometric method (reference value: 95%); type: functional; settings: PC-3, 16 h, read-out: Activity
PC-3 [13] = experiment: Induction of apoptosis in human PC3 cells assessed as early apoptotic cells at 40 uM after 16 hrs by F2N12S/CYTOX AADvanced double staining-based flow cytometric method (reference value: 2%); type: functional

For `CCC(C)n1ccnc1/C=C/C(=O)/C=C/c1sc(C)nc1C(F)(F)F` (stereo not drawn), the IC50 (PC-3 [1]) was 0.23 µM, the “Ratio IC50” value (PC-3 [2]) was 110 and the IC50 (PWR-1E [3]) was 0.11 µM. For the same compound, the “Ratio IC50” value (PWR-1E [4]) was 81, the Drug metabolism [5] was “Metabolite_Detected” and the Activity (PC-3 [6]) was 18%. It also gave a viability at 10 µM (PC-3 [7]) of 49%, an Activity (PC-3 [8]) of 14% and an Activity (PC-3 [9]) of 26%. For the same compound, the Activity (PC-3 [10]) was 23%, the viability at 30 µM (PC-3 [11]) was 34% and the viability at 40 µM (PC-3 [12]) was 22%. For the same compound, the Activity (PC-3 [13]) was 25%.

Reference: ChEMBL document CHEMBL4190216, “Asymmetric 1,5-diarylpenta-1,4-dien-3-ones: Antiproliferative activity in prostate epithelial cell models and pharmacokinetic studies” (Eur J Med Chem, 2017)
